# Data published in PMC10349574 (Drug Design, Development and Therapy, 2023).
# “Also recorded” adds a separate entry of the source.
# Experiments:
# DU145 cells [1] = assay: Cell cycle assay, propidium iodide flow cytometry; assay type: cell-based; conditions: DU145, 24 h
# In short: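 DU145 cells were treated 24 h after plating with increasing test compound concentrations (3, 10, 30 μM) or silibinin (30 μM), and harvested 24 h later. They were PBS-washed, fixed in ice-cold 70% ethanol for ≥24 h, rewashed in room-temperature PBS and stained with propidium iodide plus RNase-A (30 min, 37 °C). Flow cytometry followed. Data are mean ± SD of three experiments.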
# DU145 cells [2] = assay: Apoptosis assay, Annexin V-FITC/Propidium Iodide flow cytometry; assay type: cell-based; conditions: 24 h
# In short: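 DU145 cells in six-well plates were treated 24 h at 37 °C with vehicle, test compound (3, 10, 30 μM) or silibinin reference (30 μM). Cells were harvested, washed in ice-cold PBS, stained with an Annexin V-FITC apoptosis kit and analysed by flow cytometry. Data are mean ± SD of three individual experiments.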
# [3] = cited from earlier work
Compound,effect on cell cycle (in words) (DU145 cells [1]),"induction of apoptosis (in words) (DU145 cells [2]; DU145, 3, 10 and 30 μM)","ability to promote DU145 cell apoptosis relative to silibinin (DU145 cells [2]; DU145, same concentration of 30 μM)",Solubility in H2O [3]
"COc1cc(C2Oc3cc(C4Oc5cc(O)cc(O)c5C(=O)C4OC(=O)CCC(=O)O[C@H]4O[C@@H](CO)C(O)[C@@H](O)[C@@H]4O)ccc3OC2CO)ccc1O (stereo partly drawn) [Compound 15, 5,7-Dihydroxy-2-[3-(4-hydroxy-3-methoxyphenyl)-2-(hydroxymethyl)-2,3-dihydrobenzo[b][1,4]dioxin-6-yl]-4-oxochroman-3-yl [(2R,3S,4R,6S)-3,4,5-trihydroxy-6-(hydroxymethyl)tetrahydro-2H-pyran-2-yl] succinate]",arrested cell cycle at G2/M phase; also recorded: blocked the tumor cells in G2/M -phase progression,induced apoptosis in DU145 cells; also recorded: markedly induced cell apoptosis in a dose-dependent manner,approximately 2 times,
COc1cc(C2Oc3cc([C@H]4Oc5cc(O)cc(O)c5C(=O)[C@@H]4O)ccc3OC2CO)ccc1O (stereo partly shown) [Silibinin],,,,less than 0.4 mg/L
